# Reference: ChEMBL document CHEMBL1138691, “Substituted furo[3,2-b]pyridines: novel bioisosteres of 5-HT 1F receptor agonists” (Bioorg Med Chem Lett, 2004)
# What was measured:
# [1] = target: T1, 5-hydroxytryptamine receptor 1F (Homo sapiens, UniProt P30939); assay: In vitro binding affinity for human 5-hydroxytryptamine 1F receptor
# T1 sequence (P30939 whole entry): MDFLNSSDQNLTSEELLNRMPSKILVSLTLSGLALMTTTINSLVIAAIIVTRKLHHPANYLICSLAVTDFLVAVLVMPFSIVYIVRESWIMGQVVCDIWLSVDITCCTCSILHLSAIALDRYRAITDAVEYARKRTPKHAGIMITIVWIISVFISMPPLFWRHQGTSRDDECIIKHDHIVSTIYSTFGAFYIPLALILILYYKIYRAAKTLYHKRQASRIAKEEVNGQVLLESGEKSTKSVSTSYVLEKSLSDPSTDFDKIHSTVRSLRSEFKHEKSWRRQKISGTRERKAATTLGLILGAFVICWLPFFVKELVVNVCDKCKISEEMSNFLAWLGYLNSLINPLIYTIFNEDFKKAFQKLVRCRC
# In short: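 Radioligand binding in cell lines expressing the human 5-HT receptor; Ki reported as mean of three or more experiments with SEM.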
# [2] = Ratio of the Ki value for human 5-HT1A receptor versus human 5-HT1F receptor
# In short: (§1)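 Selectivity ratio: Ki at human 5-HT1A, 5-HT1B or 5-HT1D receptor divided by Ki at human 5-HT1F receptor. Each Ki from radioligand binding in cell lines expressing the relevant human receptor, derived from two or more experiments.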
# [3] = Ratio of the Ki value for human 5-HT1B receptor versus human 5-HT1F receptor; in short: as §1
# [4] = Ratio of the Ki value for human 5-HT1D receptor versus human 5-HT1F receptor; in short: as §1
# [5] = target: Serotonin (5-HT) receptor (Homo sapiens) (UniProt P30939+P41595+Q13639+P28222+P46098+P08908+P28221+P28223+P28335+P28566+P34969+P50406+P47898+A5X5Y0+O95264+Q70Z44+Q8WXA8); assay: Maximum stimulation of [35S]GTP-gamma-S, binding expressed relative to the maximal effect of 5-hydroxytryptamine; type: functional
# In short: (§2)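 [35S]GTP-γ-S binding stimulated in mouse LM(tk-) cells expressing human 5-HT1F receptor; means of at least two separate experiments, each run in triplicate, with SEM.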
# [6] = target: T1, 5-hydroxytryptamine receptor 1F; assay: Concentration required for stimulation of [35S]GTP-gamma-S, binding in mouse LM(tk-1) cells expressing the human 5-hydroxytryptamine 1F receptor; type: functional, cell-based; in short: as §2
compound,measurement,setting,value
Cc1oc2ccc(NC(=O)c3ccc(F)cc3)nc2c1CCN(C)C,Ki,[1],13.5 nM
same,Selectivity ratio,[2],65
same,Selectivity ratio,[3],42
same,Selectivity ratio,[4],19
CN1CCC(c2coc3ccc(NC(=O)c4c(F)cccc4Cl)nc23)CC1,Ki,[1],2.9 nM
same,Emax,[5],87%
same,EC50,[6],68.7 nM
same,Selectivity ratio,[2],103
same,Selectivity ratio,[3],164
same,Selectivity ratio,[4],31
CN1CCC(c2c[nH]c3ccc(NC(=O)c4ccc(F)cc4)cc23)CC1,Ki,[1],1.6 nM
same,Selectivity ratio,[2],7
same,Selectivity ratio,[3],85
same,Selectivity ratio,[4],86
CN1CCC(c2coc3ccc(NC(=O)c4c(F)cc(F)cc4F)nc23)CC1,Ki,[1],2.3 nM
same,Emax,[5],87%
same,EC50,[6],91.7 nM
same,Selectivity ratio,[2],57
same,Selectivity ratio,[3],181
same,Selectivity ratio,[4],62
CN1CCC(c2coc3ccc(NC(=O)c4ccc(F)cc4)nc23)CC1,Ki,[1],3.1 nM
same,Emax,[5],88%
same,EC50,[6],66 nM
same,Selectivity ratio,[2],134
same,Selectivity ratio,[3],> 1000
same,Selectivity ratio,[4],> 1000
CN1CCC(c2coc3ccc(NC(=O)c4ccc(F)cc4Cl)nc23)CC1,Ki,[1],3 nM
same,Emax,[5],92%
same,EC50,[6],27.7 nM
same,Selectivity ratio,[2],47
same,Selectivity ratio,[3],177
same,Selectivity ratio,[4],165
CN1CCC(c2c[nH]c3ccc(NC(=O)c4ccc(F)cc4)nc23)CC1,Selectivity ratio,[2],7.3
same,Selectivity ratio,[3],160
same,Selectivity ratio,[4],960
Cc1[nH]c2ccc(NC(=O)c3ccc(F)cc3)cc2c1CCN(C)C,Ki,[1],8.2 nM
same,Selectivity ratio,[2],32
same,Selectivity ratio,[3],130
same,Selectivity ratio,[4],200
